Assay results gathered from unrelated publications.
Compare with care: the assays were run in different laboratories.
Target: Serine/threonine-protein kinase Chk1 (CHEK1, Homo sapiens, UniProt O14757)
Residues used in one study (O14757 1-476): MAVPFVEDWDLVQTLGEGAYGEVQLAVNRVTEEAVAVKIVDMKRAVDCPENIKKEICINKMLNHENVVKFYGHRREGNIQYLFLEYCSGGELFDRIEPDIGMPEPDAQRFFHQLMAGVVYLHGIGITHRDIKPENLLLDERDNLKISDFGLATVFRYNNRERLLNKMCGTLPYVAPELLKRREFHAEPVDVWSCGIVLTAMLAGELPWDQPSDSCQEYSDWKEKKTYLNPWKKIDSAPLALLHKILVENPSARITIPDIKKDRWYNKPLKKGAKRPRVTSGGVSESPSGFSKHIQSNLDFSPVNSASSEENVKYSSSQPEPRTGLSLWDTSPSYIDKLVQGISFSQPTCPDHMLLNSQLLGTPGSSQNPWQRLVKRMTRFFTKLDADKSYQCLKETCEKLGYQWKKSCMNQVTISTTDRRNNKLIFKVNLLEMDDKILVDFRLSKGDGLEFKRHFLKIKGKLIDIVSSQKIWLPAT

`O=C(c1ccc(Nc2nccc(-c3cc4ccccc4s3)n2)cc1)N1CCC(N2CCCC2)CC1` has a remaining binding of 100% (binding, competition with immobilised ligand; 1 µM).
The remaining binding of `N[C@H]1CCN(c2nccc(-c3cnn4ncccc34)n2)C1` is reported as 100% (binding; 1 µM).
For `COc1ncc2cc3ccccc3nc2c1C#N`, the remaining binding was 100% (cell-free assay, competition with immobilised ligand; 5 µM).
With `F[C@@H]1CCN(c2nccc(-c3cnn4ncccc34)n2)C1` the remaining binding was 92% (binding; 1 µM).
`O=C(c1ccc(Nc2ncc(Cl)c(-c3ccc(Cl)s3)n2)cc1)N1CCC(N2CCCC2)CC1` has a remaining binding of 37% (binding, competition with immobilised ligand; 1 µM).
`CC(=O)c1c(NS(C)(=O)=O)c2cc(-c3ccc(Cl)cc3)c(-c3ccc(Cl)cc3Cl)nc2n(C)c1=O` gave a remaining binding of 100% (cell-free assay, competition with immobilised ligand; 1 µM).
`CC(C)(C)c1ccc(-c2nc(CBr)nn2-c2cccc(O)c2)cc1` has a remaining binding of 86% (cell-free assay, competition with immobilised ligand; 10 µM).
`N#Cc1ccc(Nc2ccc3[nH]c(=O)[nH]c3c2)c(Cl)c1` has a remaining binding of 98% (cell-free assay, competition with immobilised ligand; 1 µM).
For `COc1ccnn2ncc(-c3ccnc(N(C)C)n3)c12`, the remaining binding was 94% (binding; 1 µM).
For `CNC(=O)c1ccc(Nc2ncc(C(F)(F)F)c(NCc3nccnc3N(C)S(C)(=O)=O)n2)cc1`, the remaining binding was 100% (cell-free assay, competition with immobilised ligand; 0.1 µM).
`C[C@H]1CCN(c2nccc(-c3cnn4ncccc34)n2)C1` gave a remaining binding of 76% (binding; 1 µM).
`CCN1CCN(Cc2ccc(C(=O)Nc3ccc(C)c(Oc4ccc5c(c4)CC(=O)N5)c3)cc2C(F)(F)F)CC1` gave a remaining binding of 100% (binding, competition with immobilised ligand; 1 µM).
The remaining binding of `CC1CCCN1c1nccc(-c2cnn3ncccc23)n1` (stereo not drawn) is reported as 99% (binding; 1 µM).
With `FC(F)(F)c1ccc2c(c1)nc(-c1cccnc1)n2C1CC1` the remaining binding was 100% (cell-free assay, competition with immobilised ligand; 1 µM).
With `O=C(Nc1c[nH]nc1C(=O)NC1CCNCC1)c1cc(F)cc(F)c1` the remaining binding was 100% (binding, competition with immobilised ligand; 1 µM).
With `C[C@@H]1CN(c2ccc3ncc(-c4ccc5[nH]nc(C6CC6)c5c4)n3n2)C[C@H](C)O1` the remaining binding was 91% (binding, competition with immobilised ligand; 50 nM).
The remaining binding of `c1cnn2ncc(-c3ccnc(N4CCC45COC5)n3)c2c1` is reported as 89% (binding; 1 µM).
`CNC(=O)[C@@H]1CC[C@@H](n2c(-c3ccc4cnccc4c3)nc3ccc(C(=O)NCc4cccc(C(N)=O)c4)cc32)C1` has a remaining binding of 100% (binding, competition with immobilised ligand; 1 µM).
For `CC(=O)Nc1c(C(C)=O)c(=O)n(C)c2nc(-c3ccc(Cl)cc3Cl)c(-c3ccc(Cl)cc3)cc12`, the remaining binding was 100% (cell-free assay, competition with immobilised ligand; 1 µM).
With `CN(C)c1nccc(-c2cnn3ncccc23)n1` the remaining binding was 100% (binding; 1 µM).
For `CN(C)C(=O)Cn1cc(-c2nc([C@@](C)(c3ccc(-c4cnc(N)nc4)cc3)C3CC3)no2)cn1`, the remaining binding was 85% (cell-free assay, competition with immobilised ligand; 1 µM).
`COc1cnc(Nc2cccc(S(N)(=O)=O)c2)nc1N1CCN(c2ccccc2)CC1` gave a remaining binding of 100% (binding, competition with immobilised ligand; 1 µM).
The remaining binding of `O=C(c1ccc(Nc2ncc(Cl)c(-c3cc4ccccc4s3)n2)cc1)N1CCC(N2CCCC2)CC1` is reported as 54% (binding, competition with immobilised ligand; 1 µM).
For `CCCCN(CCCC)C(=O)CN1C[C@H](c2cc(OC)c3c(c2)OCO3)[C@@H](C(=O)O)[C@@H]1CC(C)(C)CCC`, the remaining binding was 100% (cell-free assay, competition with immobilised ligand; 1 µM).
